Rows were chosen to be rich in hits. Some 3.7% of all compounds tested hit in one or more screens of this group.
KCNK9 inh: KCNK9 potassium channel inhibitors, primary screen, HEK293 cells, thallium flux; FluxOR thallium flux fluorescence; hits give low values; AID 488922, 2010; 310,000 compounds, 1.2% hits; B-score at 10 µM;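 active = ratio B-score over 3 SD below the library mean, with starting fluorescence within 5 SD of its mean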;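 note: negative B-score means less thallium flux so channel inhibition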
KCNK3 inh: human KCNK3 channel inhibitors, primary screen, CHO cells, FluxOR thallium flux, B-score; Potassium channel subfamily K member 3 (Homo sapiens), O14649; 340,000 compounds, 0.84% hits; B-score at 10 µM; AID 602410, 2012; FluxOR fluorescence; hits give low values;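 active = B-score under library mean minus 4 SD, starting fluorescence ratio at most library mean plus 5 SD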;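 note: more negative B-score means stronger inhibition of thallium flux through KCNK3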
Kir21 block: inhibitors of mouse Kir2.1 inward-rectifier potassium channel; AID 1672, 2009; 310,000 compounds, 0.85% hits; HEK293-Kir2.1, FluxOR thallium flux fluorescence; hits give low values; B-score at 10 µM;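 active = fluorescence ratio B-score at or below minus 3 SD of library scores, with starting-brightness B-score within 2 SD, cut at about -4.2 in these data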;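 note: channel flux triggered by added potassium and thallium sulfate stimulus; B-score of peak minus minimum fluorescence over baseline after thallium stimulus; more negative B-score means stronger Kir2.1 block with less thallium influx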
Target sequence (P35561 whole entry, looked up): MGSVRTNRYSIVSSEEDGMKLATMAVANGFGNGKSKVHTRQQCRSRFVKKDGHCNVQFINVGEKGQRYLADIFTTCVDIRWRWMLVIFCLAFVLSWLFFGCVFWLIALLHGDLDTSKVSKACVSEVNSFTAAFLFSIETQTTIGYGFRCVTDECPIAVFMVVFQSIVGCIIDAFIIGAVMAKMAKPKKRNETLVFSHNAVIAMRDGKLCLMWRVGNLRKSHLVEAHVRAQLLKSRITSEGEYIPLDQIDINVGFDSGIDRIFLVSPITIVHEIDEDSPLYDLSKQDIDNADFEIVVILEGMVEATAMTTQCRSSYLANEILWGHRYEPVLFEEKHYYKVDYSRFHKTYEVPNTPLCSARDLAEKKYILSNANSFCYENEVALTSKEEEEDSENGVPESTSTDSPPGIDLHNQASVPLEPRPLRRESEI
hERG rescue: hERG rescue from dofetilide block, primary screen, cell-based, CHO-hERG, FluxOR thallium flux, dofetilide IC70; 310,000 compounds, 0.51% hits; activation (rescue from dofetilide block), less the hit threshold, % at 10 µM; dofetilide IC70 present;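 active = activation above the mean of controls blocked by dofetilide plus 5 SD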;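 note: thallium influx through hERG after potassium depolarization seen as dye fluorescence rise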
KCNQ1 act: potentiators or activators of KCNQ1 channel, primary screen, cell-based, thallium flux, high-throughput; Potassium voltage-gated channel subfamily KQT member 1 (Homo sapiens), P51787; CHO-K1 KCNQ1, thallium flux FluxOR fluorescence; hits give high values; B-score at 10 µM; 310,000 compounds, 0.35% hits; AID 2648, 2010;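 active = fluorescence ratio B-score, a plate-corrected score, at least three library SD, with initial intensity B-score within 5 SD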
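Material: CHO-K1 cells stably expressing KCNQ1. Medium: assay buffer for compound exposure, DMSO matched across wells. Reagent: K+/Tl+ depolarizing stimulus. Compound dosing: single-concentration screen. Times: 37 °C overnight plating, 90-min dark dye load, 20-min compound pretreatment. Technique: FluxOR Tl+ flux fluorescence.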
KCNQ1 block: inhibitors of human KCNQ1 channel, primary screen, cell-based, thallium flux, high-throughput; B-score at 10 µM; 310,000 compounds, 1.3% hits; CHO-K1 KCNQ1, FluxOR thallium flux fluorescence; hits give high values;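 active = compounds whose thallium flux B-score, printed positive for inhibition, exceeds three library SD while starting fluorescence stays within three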;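 note: channel opened by potassium depolarization with thallium stimulus after 20 min compound exposure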
KCNK9 block conf: KCNK9 potassium channel inhibitors, confirmation, HEK293 cells, thallium flux, duplicate; shares compounds with KCNK9 inh; FluxOR thallium flux fluorescence; inhibition, % at 10 µM; 4,900 compounds, 43% hits; AID 492992, 2010;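 active = thallium signal inhibited by more than 5 SD of the compound-free buffer control wells, on both duplicate plates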;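 note: 0% = assay buffer control wells without compound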
Kir21 sel: mouse Kir2.1 channel inhibition, confirmation, selectivity assay for KCNK9 modulator project, cell-based, HEK293, thallium flux | 4,900 compounds, 4% hits | inhibition, % at 10 µM | Kir2.1 cells, FluxOR thallium flux fluorescence | shares compounds with KCNK9 inh | AID 492993, 2010;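 active = thallium signal drop more than 5 SD beyond the mean of the no-compound control wells, seen in both duplicate plates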;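 note: signal is fluorescence rise after thallium addition divided by baseline fluorescence; plate controls were assay buffer only for no effect and full block by chlorpromazine control for full effect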
HEK293 Tl ctr: thallium flux in non-induced HEK293 cells, confirmation, counter-screen for KCNK9 inhibitor project, cell-based, second counter screen, non-induced KCNK9-HEK293; inhibition, % at 10 µM; FluxOR thallium flux; shares compounds with KCNK9 inh; 4,900 compounds, 40% hits;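 active = thallium signal drop beyond 5 SD of the untreated control mean, on both duplicate plates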;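 note: plate controls were buffer only IC0 wells for no effect and SID17386958 at its maximal inhibitory level for full effect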
An asterisk follows results filed as active; i = inactive; · = not tested or not shown.

SMILES	KCNK9 inh	KCNK3 inh	Kir21 block	hERG rescue	KCNQ1 act	KCNQ1 block	KCNK9 block conf	Kir21 sel	HEK293 Tl ctr
Cc1nn(-c2ccccc2)c(Cl)c1/C=C1\SC(=S)N(CCCCCC(=O)O)C1=O	i	i	-0.64	-20	i	i	i	i	i
CCOc1ccccc1NC(=O)CSc1nnc(-c2ccco2)n1Cc1ccco1	i	i	-4	-4	i	i	·	·	·
CC(NCCC1(C(C)C)CCOC(C)(C)C1)c1cccs1 (configuration not stated)	i	i	-0.42	-8	i	i	·	·	·
O=C(NCc1ccccc1)[C@]1(C(F)(F)F)C[C@H](CCc2ccccc2)CCCO1	i	i	-1.5	-8	i	i	i	i	i
Cc1cc(OCc2ccc(F)cc2)nc(-c2ccccc2O)n1	-10*	i	-0.28	-4	i	i	66%*	i	37%*
COc1cc(/C=C2\SC(=S)N(NS(=O)(=O)c3ccc(C)cc3)C2=O)cc(OC)c1OC	i	i	-0.01	-13	i	i	i	i	i
COC(=O)/C(=C/c1ccc2c(c1)c1ccccc1n2C)NC(=O)c1ccccc1	-8.6*	i	1.3	-6	i	i	54%*	i	38%*
CCOC(=O)c1c(NC(=O)CCc2ccc(CC)o2)sc(C)c1C	i	i	0.1	-19	i	i	i	i	24%*
COc1ccc(-c2nn(-c3ccccc3F)cc2CNCCn2nc(C)cc2C)cc1	i	i	-0.98	-16	i	i	i	i	i
Cc1ccc(NC(=S)NNC(=O)c2cccc([N+](=O)[O-])c2)cc1Cl	i	i	0.79	-14	i	8*	i	i	i
CC(=O)Nc1ccc([N+](=O)[O-])cn1	-8.4*	i	-0.24	-5	i	i	i	i	i
CCOC(=O)C1=C(O)/C(=C/c2cc(OC)c(O)c(OC)c2)SC1=Nc1ccc(OC)cc1	-9.9*	i	-1.6	-1	i	i	i	i	i
CCCCCCOC1(c2ccccc2)OC(=O)c2ccccc21 (configuration not stated)	-15*	i	0.35	-14	i	i	79%*	i	50%*
CCCCCCn1c(N2CCN(c3ccccc3)CC2)nc2c1c(=O)n(C)c(=O)n2C	-8.5*	i	2.5	-23	i	i	43%*	i	40%*
COC(=O)c1cn(C(=O)c2ccc(C)cc2C)c2ccccc12	i	i	-0.31	-12	i	i	i	i	32%*
CC(C)(C)c1ccc(OCCC(=O)OCC(=O)NC(=O)NC2CCCC2)cc1	-9.8*	i	0.53	-11	i	i	i	i	i
CCOC(=O)C1=C(CC)OC(N)=C(C#N)C1c1cccs1 (configuration not stated)	i	i	-1.7	-2	i	i	·	·	·
Cc1cc(C)nc(N/C(=N\S(=O)(=O)Cc2ccccc2)Nc2ccc(F)c(Cl)c2)n1	-13*	i	-0.06	-4	i	i	i	i	i
O=[N+]([O-])c1c(C(Cl)Cl)nn(-c2ccc(Cl)cc2)c1N1CCCCC1	i	i	0.36	-6	i	i	i	i	i
COc1cc(NC(=S)NCCCN2CCOCC2)cc(OC)c1	i	i	-0.16	-5	i	i	·	·	·
O=C(NCc1cccnc1)c1cccn2c(=O)c3sccc3nc12	i	i	-0.61	-8	i	i	·	·	·
Cc1cccc(C)c1NC(=O)CNC(=O)c1ccc(N2CCCC2=O)cc1	·	i	·	·	·	·	·	·	·
C=CCNC(=O)/C(C#N)=C/c1cn(-c2ccccc2)nc1-c1cccs1	i	i	-0.86	-4	i	i	·	·	·
O=C(OCC(=O)N1CCC(c2ccccc2)=N1)c1ccc(Cl)s1	·	i	·	·	·	·	·	·	·
COc1ccc(NCc2nc3ccccc3n2CCOc2ccc(C)cc2)cc1	-11*	i	-0.86	0	i	i	70%*	48%*	52%*
SMILES	KCNK9 inh	KCNK3 inh	Kir21 block	hERG rescue	KCNQ1 act	KCNQ1 block	KCNK9 block conf	Kir21 sel	HEK293 Tl ctr
Cc1ccccc1N1CCN(C2CCCN(C(=O)c3csc(C(C)C)n3)C2)CC1 (configuration not stated)	i	i	-0.58	-15	i	i	i	i	i
O=C(Nc1c[nH]c2c(Cl)cccc2c1=O)N1CCN(c2ccccn2)CC1	i	i	-0.09	-9	i	i	·	·	·
CCOC(=O)C1=C(C)N=C2SC(C)C(=O)N2C1c1cccc(F)c1 (configuration not stated)	-17*	i	-0.02	-14	i	6*	64%*	i	60%*
O=C(COC(=O)Cc1ccc(S(=O)(=O)N2CCOCC2)s1)Nc1ccccc1	·	i	·	·	·	·	·	·	·
C=C(C)COc1ccc(C2NC(=O)c3ccccc3O2)cc1OCC (configuration not stated)	i	i	0.85	-7	i	i	·	·	·
COc1cc(C)c(NC(=O)C(=S)NCc2ccccc2)cc1C	i	i	0.76	3	i	i	i	i	27%*
CSCCC(NS(=O)(=O)c1ccc(Cl)cc1)C(=O)OCc1c(Cl)cccc1Cl (configuration not stated)	-9.2*	i	-0.52	-14	i	i	36%*	i	36%*
CCc1ccc(-c2nc(CSCC(=O)N3CCN(c4ccccn4)CC3)c(C)o2)cc1	i	i	-1.4	-33	i	i	·	·	·
